Paper PMC3099401 (Journal of agricultural and food chemistry, 2011)

Key:
neuroblastoma cells [1] = assay: In vitro cell viability; format: cell-based; conditions: 4 days, normalized to DMSO controls; for effect on viability: 100 and 200 μM
neuroblastoma cells [2] = assay: Cellular uptake by live-cell multiphoton microscopy; format: cell-based; conditions: 37°C
Procedure, shortened: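 Live neuroblastoma cells in HBSS kept at 37°C on a stage incubator. Two-photon imaging used 765 nm Ti:Sapphire excitation, a 20× objective and a GaAsP photon-counting detector, with 1024×1024 images at identical laser power. Imaging ran from 90 s (the earliest possible) and at 5 min after adding 100 μM test compound, then again 5 min after an HBSS wash and after re-addition.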

[3] = test system: SK-N-AS neuroblastoma cells; assay: In vivo efficacy, SK-N-AS xenograft mouse model; set-up: species or system athymic nu/nu mice
NGP neuroblastoma cells = assay: Calcium imaging with fura-2, NGP; format: cell-based; conditions: 100 μM
[4] = test system: SK-N-AS neuroblastoma cells; assay: Calcium imaging with fura-2, SK-N-AS; format: cell-based; conditions: 100 μM

O=C(O)[C@H]1O[C@@H](Oc2cc(O)cc(/C=C/c3ccc(O)cc3)c2)[C@H](O)[C@@H](O)[C@@H]1O [3-Glu-Res, 3-O-glucuronidated Res]
effect on viability (neuroblastoma cells [1]): no effect on viability

O=C(O)[C@H]1O[C@@H](Oc2ccc(/C=C/c3cc(O)cc(O)c3)cc2)[C@H](O)[C@@H](O)[C@@H]1O [4′-Glu-Res, 4′-O-glucuronidated Res]
effect on viability (neuroblastoma cells [1]): no effect on viability

Oc1ccc(/C=C/c2cc(O)cc(O)c2)cc1 [Res, resveratrol]
cellular uptake (cellular fluorescence, excited at 765 nm) (neuroblastoma cells [2]; 100 μM, HBSS): enters and then permeates throughout the cell | time after addition until cells become brightly fluorescent (neuroblastoma cells [2]; earliest time point that can be taken): ≤ 90 s | reduction of the number of viable cells (neuroblastoma cells [1]; 100 μM): ~85% | tumor regression ([3]; direct injection into the tumor, 250mg/kg, block copolymer formulation): regression of the tumor was then observed | tumor inhibition compared to vehicle-treated controls ([3]; peri-tumor, 5 injections of 200 μL R-P104 (approx. 5.0 mg Res each) over two weeks): about 88% | change in [Ca^2+]i (fura-2 fluorescence) (NGP neuroblastoma cells): rise in [Ca^2+]i | change in [Ca^2+]i (fura-2 fluorescence) [4]: rise in [Ca^2+]i

O=S(=O)(O)Oc1cc(O)cc(/C=C/c2ccc(O)cc2)c1 [monosulf-Res, Res 3-O-sulfate]
effect on viability (neuroblastoma cells [1]): no effect on viability
